Assay outcomes deposited in PubChem BioAssay by several laboratories.
T cruzi inh: blocks replication of Trypanosoma cruzi. inhibition, % (no concentration beside the values). T. cruzi beta-gal in NIH3T3, luminescence, 90 h. AID 1885. 300,000 compounds, 1.4% hits;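 active means mean inhibition across valid replicates above about 55%, limit read from the data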;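 further: signal also drops with host cell toxicity which is not excluded here; 0% = plate median of DMSO wells and 100% = zero luminescence signal; higher percent means less beta-gal luminescence so fewer parasites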
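Assay system: NIH/3T3 fibroblasts plus reporter T. cruzi. Amount: NIH/3T3 cells, 5,000 per well. Buffer or medium: DMEM, 2% fetal bovine serum. Doses: compound pinned at 50 nL/well, DMSO. Schedule: ≥90 h infection period, 3 h prior cell attachment. Signal: luminescent β-galactosidase signal after 60 min lysis. Read-out: parasite load inhibition, %.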
MEKK2mut PB1 HTS: signal of MEK5 binding to mutant human MEKK2 PB1 domain. 290,000 compounds, 0.35% hits. percent response, % at 10 µM. bead flow cytometry, Alexa488-MEK5 binding to MEKK2 mutant. AID 1530; in the data active means percent response above about 24%, passing the limit was not always enough
DNA FID counter: fluorescent intercalator displacement, NS3 helicase counter-screen. AID 1845. inhibition, % at 7.9 µM. 290,000 compounds, 0.17% hits. DNA fluorescent intercalator displacement, fluorescence; in the data active means inhibition above about 37%;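 further: 0% = vehicle and 100% = reference compound; higher means more ethidium bromide displaced from hairpin DNA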
MEKK2wt PB1 HTS: raises or lowers MEK5 binding to wildtype human MEKK2 PB1 domain; bead flow cytometry, Alexa488-MEK5 binding to MEKK2 WT; actives lie on both sides; binding response (% of control), % at 10 µM; 290,000 compounds, 1.1% hits; AID 1531; in the data active means binding response below about 67% or above about 130%
HCV NS3 hel inh: blocks Hepatitis C virus NS3 helicase unwinding; inhibition, % at 10.9 µM; NS3 helicase DNA unwinding, Cy5 molecular beacon fluorescence; 290,000 compounds, 0.56% hits; AID 1800;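 active means inhibition above the mean of all tested compounds plus 3 SD, set per campaign, cut at about 35% in these data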;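 further: 0% = DMSO wells and 100% = thioflavine S control wells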
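System: HCV NS3 helicase fragment; control set: DMSO and thioflavine S; technique: Cy5 fluorescence at 0 and 60 min, beacon hairpin quenching; reagent: beacon DNA duplex substrate plus ATP; replicates: singlicate; schedule: 1 h reaction at 25 °C, ATP-initiated; medium: MOPS buffer pH 6.5 with MgCl2, DTT, Tween20, BSA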
MEKK3 PB1 HTS: raises or lowers MEK5 binding to the human MEKK3 PB1 domain. Q99759. bead-based flow cytometry, Alexa488-MEK5 binding to MEKK3; actives lie on both sides; 0 = blocked by unlabeled MEK5, 100 = vehicle. binding response (% of control), % at 10 µM. 290,000 compounds, 1.4% hits. AID 1529;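 active means binding response more than 3 SD above or below the average of its plate-row segment, actives on both sides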;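 further: Alexa488 bead fluorescence after subtracting the streptavidin-only scavenger bead signal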
Target sequence (Q99759 whole entry, looked up, the tested form may be a part): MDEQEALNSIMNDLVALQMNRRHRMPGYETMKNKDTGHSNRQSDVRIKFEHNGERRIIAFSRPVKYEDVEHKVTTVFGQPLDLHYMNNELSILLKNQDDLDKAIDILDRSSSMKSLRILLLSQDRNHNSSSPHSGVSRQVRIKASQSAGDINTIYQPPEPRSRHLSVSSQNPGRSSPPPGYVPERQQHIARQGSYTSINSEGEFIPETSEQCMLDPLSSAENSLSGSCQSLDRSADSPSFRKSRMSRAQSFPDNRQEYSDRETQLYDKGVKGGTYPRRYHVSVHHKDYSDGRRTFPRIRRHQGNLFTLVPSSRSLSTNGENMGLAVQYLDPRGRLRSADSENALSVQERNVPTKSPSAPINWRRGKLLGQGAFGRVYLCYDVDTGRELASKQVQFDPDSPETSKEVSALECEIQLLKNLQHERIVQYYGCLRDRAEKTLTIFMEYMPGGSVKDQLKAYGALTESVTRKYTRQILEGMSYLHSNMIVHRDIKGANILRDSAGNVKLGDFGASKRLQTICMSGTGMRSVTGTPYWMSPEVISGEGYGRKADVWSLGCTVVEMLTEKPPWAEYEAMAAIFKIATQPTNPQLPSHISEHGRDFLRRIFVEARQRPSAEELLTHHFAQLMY
MEKK2wt confirm: raises or lowers MEK5 binding to wildtype human MEKK2, retest; 5,900 compounds, 2.4% hits; binding response (% of control), % at 10 µM; shares compounds with MEKK3 PB1 HTS; bead flow cytometry, Alexa488-MEK5 binding to MEKK2 WT; actives lie on both sides; in the data active means binding response below about 16% or above about 210%; inactive means in between
MEKK2mut confirm: signal of MEK5 binding to mutant human MEKK2, retest. 5,900 compounds, 2% hits. percent response, % at 10 µM. bead flow cytometry, Alexa488-MEK5 binding to MEKK2 mutant. shares compounds with MEKK3 PB1 HTS; in the data active means percent response mostly above about 71%, no sharp cut-off; inactive means mostly below about 38%;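 further: higher means compound restores mutant binding toward wildtype level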
MEKK3-MEK5 inh: confirmation of inhibitors of MEK5 binding to human MEKK3; shares compounds with MEKK3 PB1 HTS; bead flow cytometry, Alexa488-MEK5 binding to MEKK3; hits give low values; binding response (% of control), % at 10 µM; 5,900 compounds, 1.8% hits; AID 1894;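 active means binding response below 72% of control, or above a set upper limit, though filed actives all read lower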;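 further: 100% = DMSO only wells and 0% = binding blocked by excess unlabeled MEK5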
* hit, by the source's call; . = no result given; + = active, no number; [ ] = dose if it differs, or a comment. Sampled rows, rich in hits. Any-hit rate of the full collection: about 4.1%.

SMILES	T cruzi inh	MEKK2mut PB1 HTS	DNA FID counter	MEKK2wt PB1 HTS	HCV NS3 hel inh	MEKK3 PB1 HTS	MEKK2wt confirm	MEKK2mut confirm	MEKK3-MEK5 inh
Cc1ncc([N+](=O)[O-])n1S(=O)(=O)c1cc(Cl)ccc1Cl	-9.9	5.0	2.3	102.0	5.6	101.0	.	.	.
C/C(=C\C(=O)c1ccc(Cl)cc1)Nc1ccc(N2CCOCC2)cc1	25.9	.	1.0	.	3.3	.	.	.	.
CC(=O)N1CCN(C2c3cccc4cccc(c34)C2NS(=O)(=O)c2ccccc2)CC1 (stereo not drawn)	9.2	-9.0	-28.7	85.0	-10.4	84.0	.	.	.
O=C(CCC1CCCN(C2C3CC4CC(C3)CC2C4)C1)NCc1ccc(F)c(F)c1 (stereo not drawn)	11.8	7.0	17.2	109.0	-17.2	105.0	.	.	.
Cc1cccc(N(O)C(=O)Nc2cccc(Cl)c2)c1	1.3	0.0	-2.1	102.0	12.2	101.0	.	.	.
C/C(=N\NC(=O)c1cccc([N+](=O)[O-])c1)c1ccncc1	1.3	-17.0	1.7	55.0	-2.2	49.0*[inhibitor]	103.0	2.0	103.0
Cc1ccc(/C=C(\C#N)C(=O)Nc2c(C)cccc2C)s1	17.5	3.0	-5.0	99.0	-10.2	105.0	.	.	.
N#Cc1ccc(/C=N/NC(=O)c2ccccc2F)cc1	-1.4	47.0	-2.8	140.0*	11.5	115.0	101.0	-1.0	102.0
O=C(O)c1cccc(-n2cccc2/C=C2/NC(=O)N(c3cccc(Cl)c3)C2=O)c1	-5.1	-6.0	-27.8	94.0	32.0	99.0	.	.	.
COc1ccc(C(c2nnnn2CC2CCCO2)N2CCN(c3cccc(C)c3C)CC2)cc1 (stereo not drawn)	-2.9	15.0	-28.4	116.0	-7.6	122.0*	106.0	2.0	107.0
COc1cccc(NC(=O)CCNC(=O)N2CC(=O)Nc3ccccc32)c1	-9.4	-5.0	-24.4	102.0	1.9	99.0	.	.	.
O=C(NCc1nc(-c2ccc(C(F)(F)F)cc2)no1)Nc1ccc(F)cc1F	9.8	29.0	-3.6	117.0	-1.2	131.0*	95.0	-9.0	99.0
CCN(CC(O)Cn1c2ccccc2c2ccccc21)S(=O)(=O)c1ccc(C)cc1 (stereo not drawn)	53.7	5.0	-16.7	122.0	-9.1	125.0*	108.0	-2.0	101.0
Cc1cccc(C(C(=O)NC2CCCC2)N(C(=O)c2csnn2)C2CCCC2)c1 (stereo not drawn)	6.9	-2.0	-34.8	96.0	-14.1	101.0	.	.	.
COc1cc(-c2csc(CCn3nc(C)cc3C)n2)cc(OC)c1OC	-17.9	+	-39.9	.	-3.0	122.0	99.0	-3.0	97.0
Cn1c(COc2ccccc2O)[n+](C)c2ccccc21	-0.7	15.0	-1.3	116.0	-9.8	109.0	.	.	.
CN1CCN(S(=O)(=O)c2ccc(NC(=O)c3ccc(Br)s3)cc2)CC1	5.4	13.0	9.6	138.0*	-28.3	114.0	118.0	15.0	109.0
CN1/C(=C\C=O)C(C)(C)c2ccccc21	17.4	-2.0	0.1	95.0	-5.2	93.0	.	.	.
COc1nc(Nc2ccccc2F)nc(OC)n1	-8.9	25.0*	-0.2	102.0	2.4	102.0	105.0	1.0	101.0
CC(C)(C)NC(=O)CN(C(=O)CN1C(=O)C(=O)c2ccccc21)C(C)(C)C	-7.2	2.0	-1.1	99.0	20.1	101.0	.	.	.
COc1ccc2oc(=O)c(C(=O)NCC3CCCO3)cc2c1 (stereo not drawn)	2.8	-7.0	-3.6	94.0	8.2	82.0*[inhibitor]	101.0	-6.0	98.0
COc1ccc(NS(=O)(=O)c2cc(C(=O)N3CCN(C(C)=O)CC3)ccc2Cl)cc1	4.8	-2.0	-4.2	77.0	-0.6	71.0*[inhibitor]	102.0	4.0	104.0
CN(CC(O)Cn1c2ccccc2c2ccccc21)S(C)(=O)=O (stereo not drawn)	.	6.0	-9.0	104.0	-9.2	103.0	.	.	.
COc1ccc(NC(=S)N2c3ccccc3CC2C)cc1OC (stereo not drawn)	-14.5	-5.0	-0.1	85.0	8.5	74.0*[inhibitor]	100.0	-1.0	102.0
O=C1S/C(=C\c2ccc(O)c([N+](=O)[O-])c2)C(=O)N1c1ccccc1Cl	11.5	-8.0	-10.1	81.0	27.1	74.0*[inhibitor]	102.0	1.0	103.0
SMILES	T cruzi inh	MEKK2mut PB1 HTS	DNA FID counter	MEKK2wt PB1 HTS	HCV NS3 hel inh	MEKK3 PB1 HTS	MEKK2wt confirm	MEKK2mut confirm	MEKK3-MEK5 inh
Cn1cc(S(=O)(=O)N2CCN(c3cccc(Cl)c3)CC2)c(=O)n(C)c1=O	-1.4	29.0	-8.4	132.0	2.9	129.0*	109.0	10.0	103.0
COc1ccccc1C(=O)COC(=O)CNS(=O)(=O)c1ccc(C)cc1	-21.1	3.0	-15.7	108.0	-2.7	110.0	.	.	.
COc1ccc2[nH]c3c(=O)n(Cc4ccc(C(=O)NCC5CCCO5)cc4)c(=S)[nH]c3c2c1 (stereo not drawn)	3.4	178.0*	-19.4	119.0	-4.3	128.0	102.0	5.0	103.0
Cc1ccc(S(=O)(=O)c2c(N)n(-c3ccccc3)c3nc4ccccc4nc23)cc1	26.4	0.0	-11.5	102.0	-2.4	136.0*	94.0	2.0	92.0
CCOC(=O)c1c(S(=O)(=O)Nc2ccc(F)cc2C)c(C)n(C)c1C	31.9	-2.0	-36.5	102.0	6.6	102.0	.	.	.
Cc1cc(OC(C)C(=O)NCC2CCC(C(=O)O)CC2)c2c(C)cc(=O)oc2c1 (stereo not drawn)	-3.5	4.0	-12.9	103.0	-6.0	102.0	.	.	.
COc1ccc(COC(=O)c2ccc(Br)c(S(=O)(=O)N3CCOCC3)c2)cc1F	11.5	.	.	.	.	.	.	.	.
FC(F)(F)c1ccc(-c2nnc(-c3ccccn3)c(-c3ccccn3)n2)nc1	-14.1	-37.0	-14.8	66.0	3.1	61.0*[inhibitor]	106.0	3.0	103.0
CCOC(=O)CNC(=O)Nc1nnc(-c2ccc(OCC)cc2)o1	-7.5	-11.0	-13.1	56.0	2.6	48.0*[inhibitor]	97.0	-1.0	100.0
Cc1ccc(S(=O)(=O)NCc2ccc3c(c2)cc(C)n3C)cc1	63.9*	-15.0	-17.8	51.0*[inhibitor]	-3.0	71.0*[inhibitor]	62.0	-9.0	82.0
COc1cc(Cl)c(CN2CCCC(CO)(Cc3cccc(Cl)c3)C2)cc1OC (stereo not drawn)	35.8	6.0	0.7	110.0	-18.0	105.0	.	.	.
Cc1ccccc1NC(=O)COc1nsnc1N1CCOCC1	0.7	-16.0	-2.7	2.0*[inhibitor]	1.8	2.0*[inhibitor]	101.0	-1.0	98.0
Cc1c(NC(=O)CN2CCN(c3ccc(O)cc3)CC2)c(=O)n(-c2ccccc2)n1C	-12.5	2.0	-10.7	99.0	3.9	97.0	.	.	.
